Our source for the GI50, TGI and CC50 values is ChEMBL document CHEMBL4033615, “Protoxenicins A and B, Cytotoxic Long-Chain Acylated Xenicanes from the Soft Coral Protodendron repens” (2017).

Type in all cases: functional
Common to all, as to details: for CC50: read-out: LC50 (the source's name)

Assay [1] concerns MDA-MB-231. As to the kind of experiment: Cytotoxic activity against human MDA-MB-231 cells. In short, it runs like this: (§1)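 Human tumour lines (A-549 lung carcinoma, MDA-MB-231 breast adenocarcinoma, HT-29 colorectal carcinoma) exposed to test agent. Growth measured against untreated control cells. Survival estimated with the NCI algorithm, yielding three dose–response parameters: GI50 (50% growth inhibition), TGI (total growth inhibition) and LC50 (50% cell death).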

The subject of assay [2] is HT-29. As to the kind of experiment: Cytotoxic activity against human HT-29 cells. A digest of the protocol: as §1
Assay [3] deals with A549. Briefly: Cytotoxic activity against human A549 cells. In short, it runs like this: as §1

As for `C=C1[C@@H]2[C@@H](OC(C)=O)OC=C([C@@H](OC(C)=O)[C@H](C=C(C)C)OC(=O)CCCCCCCCC)[C@H]2CC/C(C)=C/[C@@H](O)[C@H]1O`, in assay [1], halving of growth (GI50) required 6300 nM, the TGI was determined as 9700 nM and the CC50 was determined as 12900 nM. In assay [2], the GI50 was found to be 1700 nM, total growth inhibition (TGI) required 5200 nM and the CC50 stood at 10400 nM. Also, in assay [3], it took 6100 nM to inhibit growth by half (GI50), the TGI is 10100 nM and the CC50 came out at 13300 nM.
As to `COc1cccc2c1C(=O)c1c(O)c3c(c(O)c1C2=O)C[C@@](O)(C(=O)CO)C[C@@H]3O[C@H]1C[C@H](N)[C@H](O)[C@H](C)O1` [DOXORUBICIN], the GI50 is 200 nM in assay [1], 300 nM in assay [2] and 200 nM in assay [3]. The TGI in assay [1] amounted to 500 nM; in assay [2] it was 900 nM; in assay [3] it was 900 nM. The CC50 in assay [1] was 2400 nM; in assay [2], greater than 17200 nM; in assay [3], greater than 17200 nM.
For the compound `C=C1[C@@H]2[C@@H](OC(C)=O)OC=C([C@@H](OC(C)=O)[C@@H](OC(=O)CCCCCCCCC)[C@H]3OC3(C)C)[C@H]2CC[C@](C)(O)[C@@H]2O[C@@H]2[C@H]1O`, the GI50 in assay [1] was determined as 2100 nM; in assay [2], 600 nM; in assay [3], 1100 nM. The TGI in assay [1] came out at 2800 nM; in assay [2] it was 1200 nM; in assay [3], 1400 nM. Besides, the values for the CC50 in assay [1], in assay [2] and in assay [3] were 3800 nM, 2200 nM and 1800 nM, respectively.
